The values that follow come from PMC3736319 (Antiviral therapy, 2012).

For data set [1] the following is noted: cited from earlier work.
The nature of data set [2]: Steady-state plasma pharmacokinetics of abacavir. The format is in vivo, human (HIV-infected subjects). Particulars: for Change in plasma ABC concentrations: in the presence of raltegravir versus ABC alone.
A short description of data set [3]: Steady-state intracellular carbovir triphosphate. The format is in vivo, human (HIV-infected subjects).
The format of data set [4] is in vivo, human (HIV-infected subjects). Particulars: human, plasma, 400 mg. The procedure, abridged:
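HIV-infected adults on a steady-state nucleoside backbone (600 mg once daily, plus two NRTIs, no tenofovir) were randomized 1:1 to a crossover: boosted protease inhibitor 900/100 mg once daily or integrase inhibitor 400 mg twice daily, 14 days each. On days 15 and 29, after a standardized breakfast, serial plasma was drawn over 24 h (protease inhibitor, booster) or 12 h (integrase inhibitor) and measured by a validated assay. Non-compartmental linear–linear trapezoidal AUC0–24 or AUC0–12.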

[5] abbreviates: in the presence of darunavir/ritonavir versus ABC alone.
Where [6] appears, read: with darunavir/ritonavir versus ABC alone.
[7] abbreviates: with raltegravir versus ABC alone.
The mark [8] stands for this setting: PBMC, ABC 600 mg once daily alone, steady state, n=19.

Entries after “also recorded” stand apart in the source; their conditions may differ. Where two headings read alike, the source gives them in different places.

The AUC(0-t) is the area under the concentration-time curve up to a stated or last time point. Higher therefore signals more exposure. Broadly, the Cmax is the highest concentration seen after dosing. Regarding `Nc1nc(NC2CC2)c2ncn([C@H]3C=C[C@@H](CO)C3)c2n1` [ABC, abacavir], the “Decrease in ABC plasma exposure” value in data set [1] (in combination with boosted atazanavir) is recorded as 17%. Further, in data set [1] (in combination with boosted lopinavir), the “Decrease in ABC plasma exposure” value is on record as 32%. Besides, the “Decrease in ABC plasma exposure” value in data set [1] (in combination with boosted tipranavir) was 40%. Also, in data set [1] (with high doses of ethanol), the “Increase in ABC plasma exposure” value was 41%. In data set [2] (human, plasma, 600 mg), this compound came in with an area under the curve AUC(0-t) of 13500 ng·h/mL, a Cmax of 4010 ng/mL and a concentration at 24 h of 4.3 ng/mL. In addition, in data set [2] (setting [5]), the “Decrease in plasma ABC AUC (exposure)” value is reported as 27%, the “Decrease in plasma ABC Cmax” value was 22% and the “Decrease in plasma ABC Ctrough” value amounted to 38%. Moreover, the “Change in plasma ABC concentrations” value in data set [2] was “No significant changes”. Further, in data set [2] (listed as abacavir), the “Change in plasma ABC concentrations” value is given as “no changes”. Besides, in data set [2] (plasma, across study phases), the “Inter-individual variability in ABC Ctrough” value was above 87%. Also, in data set [2] (setting [6]), the “Plasma ABC Ctrough, GMR (90% CI)” value is 0.62 (0.50, 0.77). Besides, in data set [2] (setting [7]), the “Plasma ABC Ctrough, GMR (90% CI)” value is reported as 0.83 (0.62, 1.11).
As to `Nc1nc(=O)c2ncn([C@H]3C=C[C@@H](COP(=O)(O)OP(=O)(O)OP(=O)(O)O)C3)c2[nH]1` [CBV-TP, carbovir 5′-triphosphate], in data set [3] (setting [8]), the “Intracellular CBV-TP AUC0–24, geometric mean (90% CI)” value is 4,459 (4,060, 5,802) fmol•h/million cells; the “Intracellular CBV-TP Cmax, geometric mean (90% CI)” value is given as 329 (298, 450) fmol/million cells; the “Intracellular CBV-TP Ctrough, geometric mean (90% CI)” value was 107 (96, 143) fmol/million cells. For the same compound, the “Inter-individual variability in intracellular CBV-TP pharmacokinetic parameters” value in data set [3] (during coadministration of ABC and darunavir/ritonavir or raltegravir) is on record as above 43%. For the same compound, in data set [3] (setting [5]), the “Change in intracellular CBV-TP Cmax and AUC0–24” value is given as “no other significant change; also recorded: not significantly different”; the “Decrease in intracellular CBV-TP Ctrough” value was 32%. Moreover, in data set [3] (in the presence of raltegravir versus ABC alone), the “Change in intracellular CBV-TP concentrations” value is on record as “did not lead to any significant alteration; also recorded: No significant changes”. In data set [3] (in the presence of raltegravir versus ABC alone, not statistically significant), the “Decrease in intracellular CBV-TP Ctrough” value was determined as 43%. Moreover, the “Intracellular CBV-TP Ctrough, GMR (90% CI)” value in data set [3] (setting [6]) was 0.68 (0.48, 0.95). Further, in data set [3] (setting [7]), the “Intracellular CBV-TP Ctrough, GMR (90% CI)” value is given as 0.57 (0.33, 1.00).
On to `Cc1nnc(C(=O)NC(C)(C)c2nc(C(=O)NCc3ccc(F)cc3)c(O)c(=O)n2C)o1` [raltegravir], for which the AUC(0-t) in data set [4] came to 2410 ng·h/mL.
